Results on one molecule are retold here after ChEMBL document CHEMBL5678801, “A benzothiophene inhibitor of mitogen-activated protein kinase-activated protein kinase 2 inhibits tumor necrosis factor alpha production and has oral anti-inflammatory efficacy in acute and chronic models of inflammation” (J Pharmacol Exp Ther, 2010).

Data set [1] is described as follows: AUC in chronic SCW-induced arthritis Lewis rat model plasma at ED80 concentration. It is filed as ADME, cell-free. An outline of the steps: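 Female Lewis rats (125-140 g) received a single i.p. streptococcal cell wall injection. Animals showing the acute phase were pooled, 4-8 per group over three experiments. Dosing was oral gavage b.i.d., days 10-21, in methylcellulose-Tween-20 vehicle. Hind paw volume was read by displacement plethysmometer on day 21, as % inhibition of swelling. Plasma was sampled up to 11 h after the last dose, 3 rats per dose. ED values came from fitted curves.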

Data set [2] is described as follows: Inhibition of recombinant RSK1/2/3/4 (unknown origin) using KKKALSRQLSVAA as substrate incubated for 1 hr followed by substrate addition in presence of ATP. Also noted: species or system Homo sapiens. An outline of the steps: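 MAPKAP family kinases were activated by p38α (1:50 molar, 250 μM ATP, 1 h, 30°C). Assays ran in 20 mM HEPES pH 7.5, 10 mM MgCl2, 1 mM DTT, 0.01% BSA, 0.0005% Tween-20, at MgATP fixed at each enzyme's Km(app). The 33P-labelled product peptide was separated by ion exchange. Duplicate experiments. MSK1 (367-802) and MSK2 (351-772) were N-terminal 6xHis constructs from Sf9 cells.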

Data set [3] has as its target T1, Phosphorylase b kinase gamma catalytic chain, liver/testis isoform (Homo sapiens, UniProt P15735).
T1 sequence (P15735 whole entry): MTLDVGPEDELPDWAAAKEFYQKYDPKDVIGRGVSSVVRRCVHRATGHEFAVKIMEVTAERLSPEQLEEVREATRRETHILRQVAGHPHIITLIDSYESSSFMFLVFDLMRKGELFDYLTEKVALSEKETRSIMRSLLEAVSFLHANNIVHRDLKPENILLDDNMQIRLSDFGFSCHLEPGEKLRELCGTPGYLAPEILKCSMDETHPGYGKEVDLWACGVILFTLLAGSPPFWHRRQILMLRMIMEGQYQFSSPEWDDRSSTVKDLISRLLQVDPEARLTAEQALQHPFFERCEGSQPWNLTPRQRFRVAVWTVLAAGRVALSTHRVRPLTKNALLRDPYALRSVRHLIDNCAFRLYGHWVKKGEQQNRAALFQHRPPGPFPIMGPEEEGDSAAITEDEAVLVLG
The data set can be described thus: Inhibition of PhKgamma2 (unknown origin). An outline of the steps: (§1)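 Kinase panel: 200 kinases were first screened at 1 μM inhibitor for percent inhibition. Those above 50% inhibition were then titrated for IC50. MgATP was fixed at the Km(app) determined for each enzyme.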

In data set [4] the target is Cyclin-dependent kinase 5/CDK5 activator 1 (Homo sapiens, UniProt Q00535). The data set can be described thus: Inhibition of CDK5/p35 (unknown origin). It is filed as protein-complex assay. The method in brief:
as §1

A short description of data set [5]: Inhibition of TNF-alpha production in LPS-induced human U-937 cells preincubated with compound for 1 hr followed by LPS induction and measured after 4 hrs by MSD analysis. It is filed as functional, cell-based. An outline of the steps: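 U937 cells were pretreated with compound for 1 h (<1% DMSO final), then stimulated with LPS 100 ng/ml at 37°C. Media TNFα was read at 4 h by MSD electrochemiluminescence. Three separate experiments in duplicate, mean ±S.E.M. IC50 by 4-parameter nonlinear regression.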

The nature of data set [6]: Inhibition of MK2 activity in LPS induced human U937 cells preincubated with compound for 1 hr followed by LPS induction and measured after 30 mins by Western blot analysis. It is filed as functional, cell-based. The note with it: u-937. An outline of the steps: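 U937 cells were pretreated with compound for 1 h, then stimulated with LPS 100 ng/ml for 30 min at 37°C. Lysates were run on SDS-PAGE and Western blotted for p-Ser78-HSP27 and total HSP27, detected with fluorescent secondary antibodies and LiCor scanning. The phospho/total ratio was expressed against the LPS-only control. Single experiment repeated three times. 4-parameter fit.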

Data set [7] in a line: Inhibition of IL-6 production in LPS induced human PBMC cells preincubated with compound for 1 hr followed by LPS induction and measured after 16 hrs by MSD analysis. Format: functional, cell-based. The method in brief:
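Human PBMCs were pretreated with compound for 1 h (<1% DMSO final), then stimulated with LPS 100 ng/ml at 37°C. Cytokines in culture media were read by MSD 4-plex: TNFα at 4 h; IL-1β, IL-6 and IL-8 at 16 h. Data are means ±S.E.M. of two independent experiments in duplicate, three donors. IC50 by 4-parameter nonlinear regression.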

Data set [8] can be described thus: Inhibition of IL-1 beta production in LPS induced human Whole blood cell preincubated with compound for 1 hr followed by LPS induction and measured after 16 hrs. Format: functional, cell-based. An outline of the steps:
(§2)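 Human whole blood was stimulated ex vivo with LPS 100 ng/ml. Plasma cytokines were read by MSD 4-plex: TNFα at 4 h; IL-1β, IL-6 and IL-8 at 16 h. Data are means ±S.E.M. of two independent experiments in duplicate, three donors. IC50 by 4-parameter nonlinear regression.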

Data set [9] in a line: Antiinflammatory activity in human PBMC cells assessed as inhibition of LPS induced TNF alpha production preincubated for 1 hr followed by LPS stimulation and measured after 16 hrs by MSD analysis. It is filed as functional, cell-based.
Data set [10] is described as follows: Antiinflammatory activity in human Whole blood cell assessed as inhibition of LPS induced TNF alpha production preincubated for 1 hr followed by LPS stimulation and measured after 16 hrs by MSD analysis. It is filed as functional, cell-based.
The nature of data set [11]: Antiinflammatory activity in human Whole blood cell assessed as inhibition of LPS induced IL-1 beta production preincubated for 1 hr followed by LPS stimulation and measured after 16 hrs by MSD analysis. It is filed as functional, cell-based. An outline of the steps: as §2
Data set [12] in a line: Cytotoxicity against human Whole blood cell assessed as reduction in cell viability at upto 20 uM. It is filed as toxicity, cell-based.
Another data set is filed under the species Rattus norvegicus. Description: Inhibition of rat MK2 assessed as unbound fraction.

Cyclin-dependent kinase 5/CDK5 activator 1, sequence (Q00535 whole entry): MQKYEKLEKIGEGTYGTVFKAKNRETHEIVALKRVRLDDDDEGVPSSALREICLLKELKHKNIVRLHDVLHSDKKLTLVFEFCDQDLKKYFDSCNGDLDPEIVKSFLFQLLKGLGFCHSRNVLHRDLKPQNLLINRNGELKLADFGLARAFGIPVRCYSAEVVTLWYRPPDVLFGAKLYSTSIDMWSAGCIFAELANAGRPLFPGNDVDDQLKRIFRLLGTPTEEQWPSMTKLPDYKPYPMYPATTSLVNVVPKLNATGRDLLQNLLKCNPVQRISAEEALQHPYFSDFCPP
Cyclin-dependent kinase 5/CDK5 activator 1, sequence (Q15078 whole entry, further chain): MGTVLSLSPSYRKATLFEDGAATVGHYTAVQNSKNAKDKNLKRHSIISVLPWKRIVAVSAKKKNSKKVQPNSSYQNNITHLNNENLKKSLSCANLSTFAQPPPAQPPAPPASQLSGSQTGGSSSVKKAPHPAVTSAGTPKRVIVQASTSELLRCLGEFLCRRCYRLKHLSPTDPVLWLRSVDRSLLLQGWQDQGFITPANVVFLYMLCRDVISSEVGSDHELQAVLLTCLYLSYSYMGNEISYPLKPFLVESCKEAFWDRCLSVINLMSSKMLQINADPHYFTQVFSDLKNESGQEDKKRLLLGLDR

Consider `Cc1ccc(-c2ccc3c(ccc4sc5c(c43)NC[C@@H](C)NC5=O)n2)cn1`, for which the AUC in [1] is 117 µM·h. The IC50 in [2] was greater than 1 µM; in data set [3], 0.528 µM; in data set [4], 0.902 µM; in [5], 0.159 µM; in data set [6] it was 0.201 µM; in [7] it was 1.26 µM. For the same molecule, the IC50 in data set [8] is greater than 25 µM; in [9], 0.214 µM; in data set [10] it was 1.38 µM; in [11], greater than 20 µM. The Activity result in data set [12] was “Non-Toxic”. Moreover, the fEC50 in the data set filed under Rattus norvegicus stood at 110 nM.
